The values below come from ChEMBL document CHEMBL1126150, “New kappa-receptor agonists based upon a 2-[(alkylamino)methyl]piperidine nucleus” (J Med Chem, 1992).

Some results are limits rather than exact numbers.

One test relates to Mus musculus. Kind of test: Antinociceptive activity was determined using the mouse acetylcholine-induced abdominal constriction test followed by subcutaneous administration. Format: functional. The note with it: Abdomen, sc. Put shortly:
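Mice received each compound by subcutaneous injection and were scored in the acetylcholine-induced abdominal constriction test. An ED50 in mg/kg was determined for each compound.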

The target of test [1] is Kappa-type opioid receptor (Cavia porcellus) (UniProt P41144). Kind of test: pKa value was measured against Opioid receptor kappa 1. The procedure, abridged: (§1)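 pKa was found by titration of the compound at a sample concentration of 0.002 M in 10% methanol-water solvent.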
Sequence of Kappa-type opioid receptor (Cavia porcellus) (P41144 whole entry): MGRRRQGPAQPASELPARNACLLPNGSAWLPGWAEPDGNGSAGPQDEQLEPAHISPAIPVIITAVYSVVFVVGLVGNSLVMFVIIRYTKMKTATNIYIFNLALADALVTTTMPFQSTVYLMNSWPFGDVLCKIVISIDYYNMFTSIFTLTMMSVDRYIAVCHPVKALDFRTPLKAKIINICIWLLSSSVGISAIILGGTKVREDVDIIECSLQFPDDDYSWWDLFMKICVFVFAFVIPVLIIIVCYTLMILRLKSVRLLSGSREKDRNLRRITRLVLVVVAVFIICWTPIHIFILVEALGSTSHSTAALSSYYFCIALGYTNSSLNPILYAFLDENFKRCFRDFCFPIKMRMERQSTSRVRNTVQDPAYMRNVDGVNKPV
The target in test [2] is T1, Kappa-type opioid receptor (Homo sapiens, UniProt P41145). Kind of test: Opioid receptor kappa 1 agonist potency in vitro using rabbit vas deferens(LVD) preparation. Format: functional, Oryctolagus cuniculus. The following applies: target entry is the homologue from another species. The procedure, abridged: (§2)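 Isolated rabbit vas deferens (LVD) was used as an in vitro kappa-agonist bioassay. Potency is given as an IC50 in nM, the mean of two independent determinations, with individual values typically within ±10% of the mean. Compounds were tested as racemates.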
T1 sequence (P41145 whole entry): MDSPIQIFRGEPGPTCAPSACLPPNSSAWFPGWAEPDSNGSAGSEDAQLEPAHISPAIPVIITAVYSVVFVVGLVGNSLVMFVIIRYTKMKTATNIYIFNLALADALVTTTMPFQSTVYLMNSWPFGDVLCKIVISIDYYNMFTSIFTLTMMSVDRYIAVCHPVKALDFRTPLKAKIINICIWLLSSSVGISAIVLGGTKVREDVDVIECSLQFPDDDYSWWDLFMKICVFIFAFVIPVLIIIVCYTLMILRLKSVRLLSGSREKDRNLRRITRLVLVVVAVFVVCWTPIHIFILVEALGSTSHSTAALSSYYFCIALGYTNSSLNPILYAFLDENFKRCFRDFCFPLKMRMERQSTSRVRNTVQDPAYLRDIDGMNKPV

In test [3] the target is Kappa-type opioid receptor (Cavia porcellus) (UniProt P41144). Nature of the test: pKa value was measured against opioid receptor kappa. Put shortly: as §1
The target in test [4] is T1, Kappa-type opioid receptor. Kind of test: Opioid receptor kappa agonist potency in vitro using rabbit vas deferens(LVD) preparation. Type of test: functional, Oryctolagus cuniculus. The following applies: target entry is the homologue from another species. The procedure, abridged:
as §2

Test [5] has as its target Kappa-type opioid receptor (Cavia porcellus) (UniProt P41144). Nature of the test: pKa value was measured against kOpioid receptor kappa 1. The procedure, abridged:
as §1

Test [6] concerns the target T1, Kappa-type opioid receptor. Nature of the test: Kappa-opioid receptor agonist potency in vitro using rabbit vas deferens(LVD) preparation. Type of test: functional, Oryctolagus cuniculus. The following applies: target entry is the homologue from another species. The procedure, abridged:
as §2

Broadly, the ED50 is the midpoint of the dose-response relation. A higher ED50 goes with weaker potency. As to `O=C(Cc1ccc(Cl)c(Cl)c1)N1CCCCC1CN1CCCCC1` (stereo unspecified), the 50% effect level with Mus musculus (ED50) was put at a dose of 0.24 mg/kg.

As for `COC(=O)/C=C1/CCN(CC2CCCCN2C(=O)Cc2ccc(Cl)c(Cl)c2)C1` (stereo unspecified), in the test with Mus musculus, the ED50 came out at 0.07 mg/kg.

Take `NC(=O)[C@@H]1CCN(C(=O)Cc2ccc(Cl)c(Cl)c2)[C@H](CN2CCCC2)C1`: in the test with Mus musculus, the ED50 was over 10 mg/kg.

Compound `C=C1CCCN(C(=O)Cc2ccc(Cl)c(Cl)c2)C1CN1CCCC1` (stereo unspecified) displayed a median effective dose (ED50) in the test with Mus musculus of 0.11 mg/kg.

`O=C1CCCN(C(=O)Cc2ccc(Cl)c(Cl)c2)C1CN1CCCC1` (stereo unspecified) registered an ED50 in the test with Mus musculus of 3.4 mg/kg.

Compound `O=C1CCN(CC2CCCCN2C(=O)Cc2ccc(Cl)c(Cl)c2)CC1` (stereo unspecified) registered an ED50 with Mus musculus of over 10 mg/kg.

By IC50 is commonly meant the concentration needed to halve the response being measured. A higher IC50 goes with a need for much substance. Regarding `O=C1CCN(CC2CCCCN2C(=O)Cc2ccc(Cl)c(Cl)c2)C1` (stereo unspecified), the ED50 in the test on Mus musculus stood at 0.06 mg/kg. In test [1], the pKa was 5.3. In addition, the half-maximal inhibitory concentration (IC50) in test [2] amounted to 0.2 nM.

In the test with Mus musculus, `CN(C)CC1CCCCN1C(=O)Cc1ccc(Cl)c(Cl)c1` (stereo unspecified) gave an ED50 of 0.064 mg/kg. The compound also yielded an IC50 in test [2] of 102 nM.

Compound `O=C(Cc1ccc(Cl)c(Cl)c1)N1CCC[C@@H](O)[C@H]1CN1CCCC1` displayed a 50% effective dose (ED50) in the test on Mus musculus of 1.7 mg/kg.

Take `O=C(Cc1ccc(Cl)c(Cl)c1)N1CCC2(CC1CN1CCCC1)SCCS2` (stereo unspecified): in the test with Mus musculus, the ED50 came out at 0.025 mg/kg.

`COC(=O)C1=CCCN(CC2CCCCN2C(=O)Cc2ccc(Cl)c(Cl)c2)C1` (stereo unspecified) showed a median effective dose (ED50) with Mus musculus of 0.41 mg/kg.

Compound `O=C(Cc1ccc(Cl)c(Cl)c1)N1CC[C@H](O)C[C@H]1CN1CCCC1` yielded an ED50 with Mus musculus of 1.4 mg/kg.

Turning to `O=C(Cc1ccc(Cl)c(Cl)c1)N1CCC[C@H](O)[C@H]1CN1CCCC1`, in the test on Mus musculus, the ED50 worked out at 3.6 mg/kg.

Consider `O=C1CCN(C(=O)Cc2ccc(Cl)c(Cl)c2)C(CN2CCCC2)C1` (stereo unspecified), for which the median effective dose (ED50) in the test with Mus musculus came to 0.018 mg/kg.

With `C=C1CCN(CC2CCCCN2C(=O)Cc2ccc(Cl)c(Cl)c2)CC1` (stereo unspecified), the IC50 in test [2] was 550 nM.

In the test on Mus musculus, `O=C(Cc1ccc(Cl)c(Cl)c1)N1CCCCC1CN1CCC(O)C1` (stereo unspecified) had an ED50 of 0.01 mg/kg. This compound returned a pKa in test [3] of 8.1.

In the test with Mus musculus, `O=C(Cc1ccc(Cl)c(Cl)c1)N1CC[C@@H](O)C[C@H]1CN1CCCC1` registered an ED50 of 0.27 mg/kg. In test [2], this compound displayed an IC50 of 120 nM.

Consider `COC(=O)[C@@H]1CCC[C@@H](CN2CCCC2)N1C(=O)Cc1ccc(Cl)c(Cl)c1`, for which the 50% effect level in the test on Mus musculus (ED50) was put at a dose of 0.43 mg/kg.

`C[C@@H]1CCC[C@@H](CN2CCCC2)N1C(=O)Cc1ccc(Cl)c(Cl)c1`: in the test on Mus musculus, it took a dose of 0.4 mg/kg to reach the 50% effect level (ED50).

On to `O=C(Cc1ccc(Cl)c(Cl)c1)N1CCCCC1CN1CC=CCC1` (stereo unspecified), for which it took a dose of 0.009 mg/kg to reach the 50% effect level in the test with Mus musculus (ED50).

`O=C1CC[C@@H](CN2CCCC2)N(C(=O)Cc2ccc(Cl)c(Cl)c2)C1` gave an ED50 with Mus musculus of 0.91 mg/kg.

`COC(=O)/C=C1\CCN(CC2CCCCN2C(=O)Cc2ccc(Cl)c(Cl)c2)C1` (stereo unspecified): in the test with Mus musculus, the ED50 is 6.6 mg/kg.

The compound `C=C1CCN(CC2CCCCN2C(=O)Cc2ccc(Cl)c(Cl)c2)C1` (stereo unspecified) came in with an ED50 in the test with Mus musculus of 0.05 mg/kg. This compound returned a pKa in test [3] of 7.7.

Turning to `O=C(Cc1ccc(Cl)c(Cl)c1)N1CC2(CC[C@H]1CN1CCCC1)OCCO2`, the ED50 in the test with Mus musculus worked out at 1.1 mg/kg.

Take `N#C/C=C1\CCN(CC2CCCCN2C(=O)Cc2ccc(Cl)c(Cl)c2)C1` (stereo unspecified): in the test with Mus musculus, the ED50 was over 10 mg/kg. Besides, the IC50 in test [2] came to 690 nM.

Consider `O=C(Cc1ccc(Cl)c(Cl)c1)N1CCCCC1CN1CCC2(CC1)OCCO2` (stereo unspecified), for which, in the test on Mus musculus, the 50% effective dose (ED50) is over 10 mg/kg.

In the test with Mus musculus, `C[C@H]1CCC[C@@H](CN2CCCC2)N1C(=O)Cc1ccc(Cl)c(Cl)c1` gave an ED50 of 0.034 mg/kg.

As to `O=C(Cc1ccc(Cl)c(Cl)c1)N1CCCCC1CN1CC=CC1` (stereo unspecified), in the test with Mus musculus, the ED50 is 0.04 mg/kg. In addition, the IC50 in test [2] turned out to be 3.5 nM.

In the test on Mus musculus, `O=C(Cc1ccc(Cl)c(Cl)c1)N1CCC2(CC1CN1CCCC1)OCCO2` (stereo unspecified) returned an ED50 of 0.001 mg/kg.

In the test on Mus musculus, `N#C/C=C1/CCN(CC2CCCCN2C(=O)Cc2ccc(Cl)c(Cl)c2)C1` (stereo unspecified) returned an ED50 of 0.19 mg/kg. In addition, the IC50 in test [2] came to 0.12 nM.

On to `COC(=O)[C@@H]1CCN(C(=O)Cc2ccc(Cl)c(Cl)c2)[C@H](CN2CCCC2)C1`, for which the ED50 in the test on Mus musculus was over 10 mg/kg.

With `C=CCC1(CN2CCCC2)CCCCN1C(=O)Cc1ccc(Cl)c(Cl)c1` (stereo unspecified), the 50% effect level in the test on Mus musculus (ED50) was put at a dose of 2.4 mg/kg.

In test [4], `O=C(Cc1ccc(Cl)c(Cl)c1)N1[C@@H](CO)CCC[C@H]1CN1CCCC1` displayed an IC50 of 2200 nM.

Consider `O=C(Cc1ccc(Cl)c(Cl)c1)N1CCCCC1CN1CCCO1` (stereo unspecified), for which the ED50 with Mus musculus was determined as 0.38 mg/kg.

With `O=C(Cc1ccc(Cl)c(Cl)c1)N1CCCCC1CN1CCCC1` (stereo unspecified), it took a dose of 0.03 mg/kg to reach the 50% effect level in the test with Mus musculus (ED50). Further, the pKa in test [5] worked out at 9. In addition, the IC50 in test [6] was determined as 11 nM.
